Experiments:
[1] = molecular target: Human immunodeficiency virus type 1 protease (Human immunodeficiency virus 1, UniProt Q72874); experiment: Inhibitory activity against HIV-1 protease
MT2 = experiment: Concentration required to produce 50% reduction in virion associated RT activity in HIV-1 infected MT2 cells; format: functional, cell-based; conditions: Homo sapiens
In short: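 MT2 cells (5 × 10⁴ per 0.25 mL RF10, RPMI-1640-based) given compound (diluted from 20 mM stock in 60% ethanol), then immediately HIV-1 strain #237288 at 200 TCID₅₀; 37 °C, 5% CO₂, 6–7 days; duplicates. Supernatant virus PEG-precipitated, virion-associated RT activity counted by scintillation; % inhibition versus virus-only controls; IC50 = 50% RT reduction.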

[2] = The Water-octanol distribution coefficient at pH6.5; format: physicochemical; conditions: pH 6.5, read-out: Log D6.5
In short: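 Value computed by a cited calculation method at pH 6.5, not measured experimentally.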

| SMILES | Ki [1] [nM] | IC50 (MT2) [nM] | logD [2] |
| --- | --- | --- | --- |
| CCCC[C@@H]1NC(=O)[C@@H](NC(=O)[C@H](CO)NC(=O)OC(C)(C)C)CCCCOc2ccc(cc2)C[C@@H]([C@H](O)CN(CCC(C)C)S(=O)(=O)c2ccc(NC(C)=O)cc2)NC1=O | 12 | 2550 | 3 |
| CCCOC[C@@H]1NC(=O)[C@@H](NC(=O)OC(C)(C)C)CCCCOc2ccc(cc2)C[C@@H]([C@H](O)CN(CCC(C)C)S(=O)(=O)c2ccc(NC(C)=O)cc2)NC1=O | 45 | 825 | 3.6 |
| CC(=O)N[C@@H](CO)C(=O)N[C@H]1CCCCOc2ccc(cc2)C[C@@H]([C@H](O)CN(CCC(C)C)S(=O)(=O)c2ccc(N)cc2)NC(=O)[C@H](C(C)C)NC1=O | 0.34 | > 10000 | 0.4 |
| CCCC[C@@H]1NC(=O)[C@@H](NC(=O)[C@@H](N)CO)CCCCOc2ccc(cc2)C[C@@H]([C@H](O)CN(CCC(C)C)S(=O)(=O)c2ccc(N)cc2)NC1=O | 3 | > 10000 | 0.6 |
| CCCC[C@@H]1NC(=O)[C@@H](NC(C)=O)CCCCOc2ccc(cc2)C[C@@H]([C@H](O)CN(CCC(C)C)S(=O)(=O)c2ccc(N)cc2)NC1=O | 2.8 | 910 | 3 |
| CC(=O)Nc1ccc(S(=O)(=O)N(CCC(C)C)C[C@@H](O)[C@@H]2Cc3ccc(cc3)OCCCC[C@H](NC(=O)OC(C)(C)C)C(=O)N[C@@H](C(C)C)C(=O)N2)cc1 | 2 | 177 | 4.1 |
| CCCC[C@@H]1NC(=O)[C@@H](N)CCCCOc2ccc(cc2)C[C@@H]([C@H](O)CN(CCC(C)C)S(=O)(=O)c2ccc(N)cc2)NC1=O | 0.31 | 6850 | 1.7 |
| CCCOC[C@@H]1NC(=O)[C@@H](N)CCCCOc2ccc(cc2)C[C@@H]([C@H](O)CN(CCC(C)C)S(=O)(=O)c2ccc(N)cc2)NC1=O | 45 | > 10000 | 0.5 |
| CCCCC(=O)N[C@H]1CCCCOc2ccc(cc2)C[C@@H]([C@H](O)CN(CCC(C)C)S(=O)(=O)c2ccc(NC(C)=O)cc2)NC(=O)[C@H](CCCC)NC1=O | – | 580 | 4.6 |
| CC(C)CN(C[C@@H](O)[C@H](Cc1ccccc1)NC(=O)O[C@H]1CCOC1)S(=O)(=O)c1ccc(N)cc1 | – | 30 | – |
| CC(C)CCN(C[C@@H](O)[C@@H]1Cc2ccc(cc2)OCCCC[C@H](N)C(=O)N[C@@H](C(C)C)C(=O)N1)S(=O)(=O)c1ccc(N)cc1 | 0.9 | > 10000 | 1 |
| CCCC[C@@H]1NC(=O)[C@@H](NC(=O)OC(C)(C)C)CCCCOc2ccc(cc2)C[C@@H]([C@H](O)CN(CCC(C)C)S(=O)(=O)c2ccc(NC(C)=O)cc2)NC1=O | 7.5 | 390 | 4.8 |

From ChEMBL document CHEMBL1135804, “Beta-strand mimicking macrocyclic amino acids: templates for protease inhibitors with antiviral activity” (J Med Chem, 2002)
